Test: Toxicity liver stage against HepG2, at 10uM
Format: cell-based
Parameters: test concentration 10 uM, cell line HepG2-A16-CD81EGFP
Details: human, HepG2-A16-CD81EGFP cells; read-out: INHIBITION
In short: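 Uninfected HepG2-A16-CD81EGFP cells, 3 × 10^3 per well, 1536-well, plated on prespotted compound at 10 μM final, parasite-free screening media added to match infected plates; puromycin 10 μM positive, DMSO 0.5% negative; run in parallel with 48 h PbLuc assay at 37 °C, 5% CO2; viability by CellTiter-Glo luminescence, normalized to controls.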

Row | SMILES | cytotoxicity at 10 µM [%]
1 | O=C(C1CC1)N1C[C@@H](F)[C@@H](OCc2nc3cc(F)ccc3[nH]2)C1 | -6.92
2 | CC[C@H]1CN2CC[C@H]1C[C@@H]2CNC(=O)NC1CCCCC1 | 0.91
3 | CC[C@H]1CN(C(=O)C(C)(C)C)CC[C@H]1CC(=O)O | -0.61
4 | CC(=O)c1cc2ncc(C(=O)NC3CCCC3)cc2[nH]1 | -1.98
5 | C[C@H](NC(=O)N1CCN(c2ccc(Cl)cc2)CC1)C(=O)N1CCSCC1 | -6.3
6 | CCOc1ccc(S(=O)(=O)NCCc2ccc(N(C)C)cc2)cc1C | -6.48
7 | Cn1ncc2c1NC(=O)CSC2c1ccccc1Cl (stereo not drawn) | 5.81
8 | Cc1ccc(CS(=O)(=O)N2CC[C@H]3[C@H]2CCN3C)cc1 | -11.6
9 | COCC1CC2(CCN(C(=O)c3occc3C)CC2)CO1 (stereo not drawn) | 0.982
10 | Cc1nn(C)c2cn(CC(=O)N3CCc4ccccc4C3)nc12 | 8.41
11 | CCN(Cc1c(C)nn(CC)c1C)S(=O)(=O)c1cn(C)nc1C | 7.36
12 | CNc1cncc(C2CCN(C(=O)c3cnco3)CC2)n1 | -5.68
13 | CN(C)Cc1ccnc(C2CN(Cc3c(F)cccc3F)CCO2)n1 (stereo not drawn) | -3.14
14 | Cn1cc(CN2CCC(c3[nH]ncc3S(C)(=O)=O)C2)cn1 (stereo not drawn) | -4.55
15 | CN1CCCCC12Cc1ccccc1CN(C(=O)C1CCCC1)C2 (stereo not drawn) | 2.88
16 | CCOC1CCCN(C(=O)CCOc2ccc(C)cc2OC)C1 (stereo not drawn) | -9.22
17 | COc1ncccc1CNC(=O)N(Cc1ccccc1F)C1CC1 | 2.99
18 | CCc1cccc(C)c1NC(=O)C1CC(=O)N(Cc2ccccn2)C1 (stereo not drawn) | 1.09
19 | Cc1nn(C(C)C)c(C)c1S(=O)(=O)Nc1cccc(F)c1 | -0.335
20 | Cc1cc(NCC(=O)N(C)CC(F)(F)F)c(C(N)=O)cc1F | -2.91
21 | NC(=O)C1CCCN1C1CCN(C(=O)c2cccc3c2OCO3)CC1 (stereo not drawn) | -0.353

Row | SMILES | cytotoxicity at 10 µM [%]
22 | c1ccc(N(CCn2cncn2)CC2CC2)cc1 | 3.04
23 | Cc1n[nH]c(C)c1NC(=O)NCc1ccccn1 | 1.85
24 | CCC1COCCN1C(=O)NCc1nccn1CC(C)C (stereo not drawn) | -3.36
25 | OC(COCc1cccs1)Cn1cc(-n2cccc2)cn1 (stereo not drawn) | 0.12
26 | N#Cc1ccc(NC2CCN(CC(F)F)CC2)c(F)c1 | -5.3
27 | NCC1(c2cccc(C(F)(F)F)c2)CCOCC1 | -11.1
28 | O=C(NCCCO)Nc1cccc(Cl)c1F | 2.79
29 | O=C(Nc1nncs1)NC1CCc2ccccc21 (stereo not drawn) | -10
30 | CC[C@@H](C)[C@@H](N)C(=O)Nc1cccc(-c2cnc(N(C)CCO)nc2)c1 | -5.89
31 | C[C@@H]1CN(c2nc(N)nc3c2CCC3)C[C@]1(C)O | 4.6
32 | CC(C)[C@@H]1CN(C(=O)CCn2ccccc2=O)C[C@H]1NS(C)(=O)=O | 6.2
33 | CCOCc1nc(-c2ccc(F)cc2Cl)n(C2CCN(C)CC2)n1 | 0.0453
34 | CCCc1cc(C(=O)N2CC(c3ccncc3)C2)ccn1 | 2.36
35 | COc1ccc(N2CCN(C(=O)Cn3nc(C)c(C)c3C)C(C)C2)cc1 (stereo not drawn) | -4.33
36 | COCCc1noc(-c2cn(CCc3ccccc3)nn2)n1 | -2.56
37 | CN(C)CC1(O)CCCN(C(=O)CCc2nc3cccnc3n2C)C1 (stereo not drawn) | 0.0448
38 | CSCCC(=O)N1CCC(CCC(=O)NCC2CCCO2)CC1 (stereo not drawn) | 10.7
39 | COCc1cc(N2CCOC(c3ccc(Cl)cc3)C2)ncn1 (stereo not drawn) | 1.92
40 | Cc1cc(N2CCC(N3CCOCC3)C2)n2nc(C)c(C)c2n1 (stereo not drawn) | 3.9
41 | N[C@@H]1c2ccccc2C2(CCN(C(=O)c3cncc(Cl)c3)CC2)[C@H]1O | -2.78
42 | Cc1ccc(CN(C)C(C(=O)O)c2ccc3c(c2)OCO3)o1 (stereo not drawn) | 6.35

Row | SMILES | cytotoxicity at 10 µM [%]
43 | CCc1nnc(N[C@H](C)c2cccc(OC)c2)o1 | 1.35
44 | CCOCCn1nc(C2CCNCC2)n(Cc2ccccc2)c1=O | 4.08
45 | C[C@@H]1CN(CCC(=O)N(C)Cc2ccccc2)C[C@@]1(O)C1CCC1 | -6.95
46 | Cc1cc(C(=O)N2CCCC(c3nccn3Cc3ccncc3)C2)no1 (stereo not drawn) | 0.471
47 | CSCC(=O)N1CCC(c2nccn2Cc2cscn2)CC1 | -6.6
48 | Cn1ncc(N2CCC(CNC(=O)[C@@H](N)C3CCCCC3)CC2)cc1=O | 12.7
49 | CSc1ncc(C(=O)N2C[C@@H](NC(C)=O)[C@H](c3ccc(C)cc3)C2)cn1 | -0.645
50 | COCCN(C)CCN1CC2(CCN(C3CCCOC3)CC2)OC1=O (stereo not drawn) | -11
51 | CN1CC(c2ccccc2)CC12CCN(C(=O)c1cncc(Cl)c1)CC2 (stereo not drawn) | -12.6
52 | CCN1CCC2(CCC1=O)CN(c1ccnc(SC)n1)CCN2C (stereo not drawn) | 17.7
53 | CCSCC(C)NCc1nncn1C1CCCCC1 (stereo not drawn) | 15.3
54 | Cc1[nH]ccc1C(=O)N1CCC(c2nnc(Cn3ccnc3)n2C)CC1 | -9.61
55 | CCn1cc(CNC2CC(=O)N(CCc3cccc(Cl)c3)C2)cn1 (stereo not drawn) | -8.54
56 | Cc1nn(CC(=O)n2cccn2)c(C)c1I | -11.5
57 | COc1c(C2CCCN2C(=O)c2sc(C)nc2C)c(C)nn1C (stereo not drawn) | 3.62
58 | Cc1ncc(CN2CCN(c3ccc4nncn4n3)C(C)C2)s1 (stereo not drawn) | -9.04
59 | O=C(Cc1cccc(O)c1)NCCCNC(=O)c1cccc(F)c1 | 1.65
60 | Cc1cc(C)n(CC2CN(CC(=O)NC3CCCCC3)CCO2)n1 (stereo not drawn) | -5.17
61 | Cc1nc(C2CCCN(C(=O)c3ccc(OCC4CC4)nc3)C2)no1 (stereo not drawn) | -4.41
62 | CCNC(c1ccc(C(C)C)cc1)c1cccnc1 (stereo not drawn) | -1.66
63 | O=C(c1cnc(C2CC2)s1)N1CCCC1Cn1cccn1 (stereo not drawn) | -5.09

Row | SMILES | cytotoxicity at 10 µM [%]
64 | Cc1nc(C)n(C2CCCN(C(=O)c3cn4c(C)cccc4n3)C2)n1 (stereo not drawn) | -7.72
65 | CC(C)(C)c1noc(CN2CCN(C(=O)c3cccs3)CC2)n1 | -5.82
66 | Cc1nn(-c2ccccc2)c(C)c1CNC1CCc2ncnn2C1 (stereo not drawn) | 2.87
67 | Cc1cc(C)n(CC2CN(Cc3nnsc3Cl)CCO2)n1 (stereo not drawn) | 1.46
68 | CC(C(=O)NCCOc1ccc2c(c1)OCO2)n1cncn1 (stereo not drawn) | -4.33
69 | CC(=O)Nc1nc(C(=O)N2CCCC2c2ccccc2C)cs1 (stereo not drawn) | -2.27
70 | Cn1ncc(NCc2cc(F)cc(F)c2)c(Cl)c1=O | 6.69
71 | O=C(CNCCn1cccn1)NCC1(c2ccccc2)CC1 | 3.15
72 | Cn1ncc2c1CCCC2NCc1ccc(Cl)s1 (stereo not drawn) | 7.6
73 | CC(O)CN(CC(=O)NC(=O)NCC(F)(F)F)c1ccccc1 (stereo not drawn) | 1.15
74 | Cc1nnc(N2CCC(CS(N)(=O)=O)CC2)c(C#N)c1C | 2.12
75 | COCc1cccc(NS(=O)(=O)c2cc(C(=O)O)cs2)c1 | -4.69
76 | Cc1cccc(Cn2c3c(ccc2=O)CCN(Cc2ccoc2)CC3)n1 | -11.5
77 | O=c1ccc2c(n1CCN1CCCC1)CCN(Cc1ccoc1)CC2 | -8.97
78 | Cn1cc(N2C(=O)CC[C@@H]3[C@H]2CCN3CC2CCOCC2)cn1 | 7.86
79 | CNC(=O)[C@@H]1CCO[C@@H]2CCN(CCc3ccccc3)C[C@H]21 | 2.55
80 | CC(C)N(C)Cc1cnc2n1CCN(CCc1ccccc1)C2 | -4.58
81 | c1cc2nc(C3CCN(CC4CC4)CC3)nn2cc1N1CCCC1 | -8.13
82 | Cn1cc(CN2C[C@H]3CCC[C@@]3(COCC3CC3)C2)cn1 | -97.8
83 | CN1CCCCc2c1nc1c(c2N)CCC1 | 8.45

From ChEMBL document CHEMBL4513216, “Probing the Open Global Health Chemical Diversity Library for Multistage-Active Starting Points for Next-Generation Antimalarials” (ACS Infect Dis, 2020)
